Experimental data from ChEMBL document CHEMBL1122046, “Quaternary heterocyclylamino beta-lactams: a generic alternative to the classical acylamino side chain” (1982).
In brackets after ≈: the same amount, converted by molar mass.

test system: Escherichia coli; experiment: MIC against aerobic organism Escherichia coli strain 2891; assay type: functional; settings: Escherichia coli; read-out: MIC
In short: (§1)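 Agar-dilution MIC in µg/mL against aerobic bacterial strains on tryptocase soy agar, with inoculum applied as spots. Most series used 10^5 cfu per spot, and a later series used 10^4 cfu per spot. In some tables, footnoted strains were instead tested on Mueller-Hinton or nutrient agar. β-Lactamase-producing strains are flagged.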

Compound	MIC
[N-]=[N+]=NCC1=C(C(=O)[O-])N2C(=O)[C@@H](Nc3cc[n+](Cc4ccccc4)cc3)[C@H]2SC1	0.25 µg/mL (≈ 0.592 µM)
O=C([O-])C1=C(Cl)CS[C@@H]2[C@H](Nc3cc[n+](Cc4ccccc4)cc3)C(=O)N12	0.25 µg/mL (≈ 0.622 µM)
CN(C)CCn1nnnc1SCC1=C(C(=O)[O-])N2C(=O)[C@@H](Nc3cc[n+](Cc4ccccc4)cc3)[C@H]2SC1	< 0.06 µg/mL

Continued by falling MIC, values first:

MIC	Compound
64 µg/mL	Cn1nnnc1SCC1=C(C(=O)[O-])N2C(=O)[C@@H](Nc3cc[n+](COCC(Cl)(Cl)Cl)cc3C(=O)[O-])[C@H]2SC1.[Na+]
0.5 µg/mL (≈ 1.26 µM)	O=C([O-])C1=C(CO)CS[C@@H]2[C@H](Nc3cc[n+](Cc4ccccc4)cc3)C(=O)N12

test system: Klebsiella aerogenes; experiment: Minimum inhibitory concentration against aerobic organism Enterobacter aerogenes strain 2828; assay type: functional; settings: not given; in short: as §1

Compound	MIC
[N-]=[N+]=NCC1=C(C(=O)[O-])N2C(=O)[C@@H](Nc3cc[n+](Cc4ccccc4)cc3)[C@H]2SC1	8 µg/mL (≈ 18.9 µM)
O=C([O-])C1=C(Cl)CS[C@@H]2[C@H](Nc3cc[n+](Cc4ccccc4)cc3)C(=O)N12	8 µg/mL (≈ 19.9 µM)
CN(C)CCn1nnnc1SCC1=C(C(=O)[O-])N2C(=O)[C@@H](Nc3cc[n+](Cc4ccccc4)cc3)[C@H]2SC1	0.5 µg/mL (≈ 0.905 µM)

Results, then the compound that gave them:

MIC	Compound
> 128 µg/mL	Cn1nnnc1SCC1=C(C(=O)[O-])N2C(=O)[C@@H](Nc3cc[n+](COCC(Cl)(Cl)Cl)cc3C(=O)[O-])[C@H]2SC1.[Na+]
128 µg/mL (≈ 322 µM)	O=C([O-])C1=C(CO)CS[C@@H]2[C@H](Nc3cc[n+](Cc4ccccc4)cc3)C(=O)N12

test system: Enterobacter cloacae; experiment: Minimum inhibitory concentration against aerobic organism Enterobacter cloacae strain 2646; assay type: functional; settings: Enterobacter cloacae; read-out: MIC; in short: as §1

Compound	MIC
[N-]=[N+]=NCC1=C(C(=O)[O-])N2C(=O)[C@@H](Nc3cc[n+](Cc4ccccc4)cc3)[C@H]2SC1	1 µg/mL (≈ 2.37 µM)
O=C([O-])C1=C(Cl)CS[C@@H]2[C@H](Nc3cc[n+](Cc4ccccc4)cc3)C(=O)N12	4 µg/mL (≈ 9.95 µM)
CN(C)CCn1nnnc1SCC1=C(C(=O)[O-])N2C(=O)[C@@H](Nc3cc[n+](Cc4ccccc4)cc3)[C@H]2SC1	0.25 µg/mL (≈ 0.452 µM)

Continued, values first:

MIC	Compound
> 128 µg/mL	Cn1nnnc1SCC1=C(C(=O)[O-])N2C(=O)[C@@H](Nc3cc[n+](COCC(Cl)(Cl)Cl)cc3C(=O)[O-])[C@H]2SC1.[Na+]
1 µg/mL (≈ 2.52 µM)	O=C([O-])C1=C(CO)CS[C@@H]2[C@H](Nc3cc[n+](Cc4ccccc4)cc3)C(=O)N12

test system: Klebsiella pneumoniae; experiment: Minimum inhibitory concentration against aerobic organism Klebsiella pneumoniae strain 4005; assay type: functional; settings: not given; in short: as §1

Compound	MIC
[N-]=[N+]=NCC1=C(C(=O)[O-])N2C(=O)[C@@H](Nc3cc[n+](Cc4ccccc4)cc3)[C@H]2SC1	64 µg/mL (≈ 151 µM)
O=C([O-])C1=C(Cl)CS[C@@H]2[C@H](Nc3cc[n+](Cc4ccccc4)cc3)C(=O)N12	64 µg/mL (≈ 159 µM)
CN(C)CCn1nnnc1SCC1=C(C(=O)[O-])N2C(=O)[C@@H](Nc3cc[n+](Cc4ccccc4)cc3)[C@H]2SC1	4 µg/mL (≈ 7.24 µM)

Further lines, results first:

MIC	Compound
> 128 µg/mL	Cn1nnnc1SCC1=C(C(=O)[O-])N2C(=O)[C@@H](Nc3cc[n+](COCC(Cl)(Cl)Cl)cc3C(=O)[O-])[C@H]2SC1.[Na+]
> 128 µg/mL	O=C([O-])C1=C(CO)CS[C@@H]2[C@H](Nc3cc[n+](Cc4ccccc4)cc3)C(=O)N12

test system: Morganella morganii; experiment: Minimum inhibitory concentration against aerobic organism Morganella morganii strain 2833; assay type: functional; settings: Morganella morganii; read-out: MIC; in short: as §1

Compound	MIC
[N-]=[N+]=NCC1=C(C(=O)[O-])N2C(=O)[C@@H](Nc3cc[n+](Cc4ccccc4)cc3)[C@H]2SC1	> 128 µg/mL
O=C([O-])C1=C(Cl)CS[C@@H]2[C@H](Nc3cc[n+](Cc4ccccc4)cc3)C(=O)N12	> 128 µg/mL
CN(C)CCn1nnnc1SCC1=C(C(=O)[O-])N2C(=O)[C@@H](Nc3cc[n+](Cc4ccccc4)cc3)[C@H]2SC1	64 µg/mL (≈ 116 µM)

Results, then the compound that gave them:

MIC	Compound
> 128 µg/mL	Cn1nnnc1SCC1=C(C(=O)[O-])N2C(=O)[C@@H](Nc3cc[n+](COCC(Cl)(Cl)Cl)cc3C(=O)[O-])[C@H]2SC1.[Na+]
> 128 µg/mL	O=C([O-])C1=C(CO)CS[C@@H]2[C@H](Nc3cc[n+](Cc4ccccc4)cc3)C(=O)N12

test system: Pseudomonas aeruginosa; experiment: Minimum inhibitory concentration against aerobic organism Pseudomonas aeruginosa strain 2835; assay type: functional; settings: not given; in short: as §1

Compound	MIC
[N-]=[N+]=NCC1=C(C(=O)[O-])N2C(=O)[C@@H](Nc3cc[n+](Cc4ccccc4)cc3)[C@H]2SC1	> 128 µg/mL
O=C([O-])C1=C(Cl)CS[C@@H]2[C@H](Nc3cc[n+](Cc4ccccc4)cc3)C(=O)N12	> 128 µg/mL
CN(C)CCn1nnnc1SCC1=C(C(=O)[O-])N2C(=O)[C@@H](Nc3cc[n+](Cc4ccccc4)cc3)[C@H]2SC1	> 128 µg/mL

Second part, the compound after the results:

MIC	Compound
> 128 µg/mL	Cn1nnnc1SCC1=C(C(=O)[O-])N2C(=O)[C@@H](Nc3cc[n+](COCC(Cl)(Cl)Cl)cc3C(=O)[O-])[C@H]2SC1.[Na+]
> 128 µg/mL	O=C([O-])C1=C(CO)CS[C@@H]2[C@H](Nc3cc[n+](Cc4ccccc4)cc3)C(=O)N12

test system: Proteus mirabilis; experiment: Minimum inhibitory concentration against aerobic organism Proteus mirabilis strain 2830; assay type: functional; settings: Proteus mirabilis; read-out: MIC; in short: as §1

Compound	MIC
[N-]=[N+]=NCC1=C(C(=O)[O-])N2C(=O)[C@@H](Nc3cc[n+](Cc4ccccc4)cc3)[C@H]2SC1	> 128 µg/mL
O=C([O-])C1=C(Cl)CS[C@@H]2[C@H](Nc3cc[n+](Cc4ccccc4)cc3)C(=O)N12	> 128 µg/mL
CN(C)CCn1nnnc1SCC1=C(C(=O)[O-])N2C(=O)[C@@H](Nc3cc[n+](Cc4ccccc4)cc3)[C@H]2SC1	128 µg/mL (≈ 232 µM)

The remaining lines, values ahead:

MIC	Compound
> 128 µg/mL	Cn1nnnc1SCC1=C(C(=O)[O-])N2C(=O)[C@@H](Nc3cc[n+](COCC(Cl)(Cl)Cl)cc3C(=O)[O-])[C@H]2SC1.[Na+]
> 128 µg/mL	O=C([O-])C1=C(CO)CS[C@@H]2[C@H](Nc3cc[n+](Cc4ccccc4)cc3)C(=O)N12

test system: Proteus vulgaris; experiment: Minimum inhibitory concentration against aerobic organism Proteus vulgaris strain 2829; assay type: functional; settings: Proteus vulgaris; read-out: MIC; in short: as §1

Compound	MIC
[N-]=[N+]=NCC1=C(C(=O)[O-])N2C(=O)[C@@H](Nc3cc[n+](Cc4ccccc4)cc3)[C@H]2SC1	< 0.06 µg/mL
O=C([O-])C1=C(Cl)CS[C@@H]2[C@H](Nc3cc[n+](Cc4ccccc4)cc3)C(=O)N12	< 0.125 µg/mL
CN(C)CCn1nnnc1SCC1=C(C(=O)[O-])N2C(=O)[C@@H](Nc3cc[n+](Cc4ccccc4)cc3)[C@H]2SC1	0.125 µg/mL (≈ 0.226 µM)

Results, then the compound that gave them:

MIC	Compound
> 128 µg/mL	Cn1nnnc1SCC1=C(C(=O)[O-])N2C(=O)[C@@H](Nc3cc[n+](COCC(Cl)(Cl)Cl)cc3C(=O)[O-])[C@H]2SC1.[Na+]
< 0.06 µg/mL	O=C([O-])C1=C(CO)CS[C@@H]2[C@H](Nc3cc[n+](Cc4ccccc4)cc3)C(=O)N12

test system: Salmonella; experiment: Minimum inhibitory concentration against aerobic organism Salmonella strain 3860; assay type: functional; settings: not given; in short: as §1

Compound	MIC
[N-]=[N+]=NCC1=C(C(=O)[O-])N2C(=O)[C@@H](Nc3cc[n+](Cc4ccccc4)cc3)[C@H]2SC1	1 µg/mL (≈ 2.37 µM)
O=C([O-])C1=C(Cl)CS[C@@H]2[C@H](Nc3cc[n+](Cc4ccccc4)cc3)C(=O)N12	128 µg/mL (≈ 319 µM)
CN(C)CCn1nnnc1SCC1=C(C(=O)[O-])N2C(=O)[C@@H](Nc3cc[n+](Cc4ccccc4)cc3)[C@H]2SC1	2 µg/mL (≈ 3.62 µM)

Further lines, results first:

MIC	Compound
> 128 µg/mL	Cn1nnnc1SCC1=C(C(=O)[O-])N2C(=O)[C@@H](Nc3cc[n+](COCC(Cl)(Cl)Cl)cc3C(=O)[O-])[C@H]2SC1.[Na+]
> 128 µg/mL	O=C([O-])C1=C(CO)CS[C@@H]2[C@H](Nc3cc[n+](Cc4ccccc4)cc3)C(=O)N12

test system: Staphylococcus aureus; experiment: Minimum inhibitory concentration against aerobic organism Staphylococcus aureus strain 2865; assay type: functional; settings: not given; in short: as §1

Compound	MIC
[N-]=[N+]=NCC1=C(C(=O)[O-])N2C(=O)[C@@H](Nc3cc[n+](Cc4ccccc4)cc3)[C@H]2SC1	0.5 µg/mL (≈ 1.18 µM)
O=C([O-])C1=C(Cl)CS[C@@H]2[C@H](Nc3cc[n+](Cc4ccccc4)cc3)C(=O)N12	2 µg/mL (≈ 4.98 µM)
CN(C)CCn1nnnc1SCC1=C(C(=O)[O-])N2C(=O)[C@@H](Nc3cc[n+](Cc4ccccc4)cc3)[C@H]2SC1	0.5 µg/mL (≈ 0.905 µM)

Continued, values first:

MIC	Compound
> 128 µg/mL	Cn1nnnc1SCC1=C(C(=O)[O-])N2C(=O)[C@@H](Nc3cc[n+](COCC(Cl)(Cl)Cl)cc3C(=O)[O-])[C@H]2SC1.[Na+]
0.5 µg/mL (≈ 1.26 µM)	O=C([O-])C1=C(CO)CS[C@@H]2[C@H](Nc3cc[n+](Cc4ccccc4)cc3)C(=O)N12

test system: Staphylococcus aureus; experiment: Minimum inhibitory concentration against aerobic organism Staphylococcus aureus strain 2868; assay type: functional; settings: Staphylococcus aureus; read-out: MIC; in short: as §1

Compound	MIC
[N-]=[N+]=NCC1=C(C(=O)[O-])N2C(=O)[C@@H](Nc3cc[n+](Cc4ccccc4)cc3)[C@H]2SC1	2 µg/mL (≈ 4.73 µM)
O=C([O-])C1=C(Cl)CS[C@@H]2[C@H](Nc3cc[n+](Cc4ccccc4)cc3)C(=O)N12	128 µg/mL (≈ 319 µM)
CN(C)CCn1nnnc1SCC1=C(C(=O)[O-])N2C(=O)[C@@H](Nc3cc[n+](Cc4ccccc4)cc3)[C@H]2SC1	4 µg/mL (≈ 7.24 µM)

Results, then the compound that gave them:

MIC	Compound
> 128 µg/mL	Cn1nnnc1SCC1=C(C(=O)[O-])N2C(=O)[C@@H](Nc3cc[n+](COCC(Cl)(Cl)Cl)cc3C(=O)[O-])[C@H]2SC1.[Na+]
16 µg/mL (≈ 40.3 µM)	O=C([O-])C1=C(CO)CS[C@@H]2[C@H](Nc3cc[n+](Cc4ccccc4)cc3)C(=O)N12

test system: Enterococcus faecalis; experiment: Minimum inhibitory concentration against aerobic organism Streptococcus faecalis strain 2864; assay type: functional; settings: not given; in short: as §1

Compound	MIC
[N-]=[N+]=NCC1=C(C(=O)[O-])N2C(=O)[C@@H](Nc3cc[n+](Cc4ccccc4)cc3)[C@H]2SC1	> 128 µg/mL
O=C([O-])C1=C(Cl)CS[C@@H]2[C@H](Nc3cc[n+](Cc4ccccc4)cc3)C(=O)N12	> 128 µg/mL
CN(C)CCn1nnnc1SCC1=C(C(=O)[O-])N2C(=O)[C@@H](Nc3cc[n+](Cc4ccccc4)cc3)[C@H]2SC1	128 µg/mL (≈ 232 µM)

Further lines, results first:

MIC	Compound
> 128 µg/mL	Cn1nnnc1SCC1=C(C(=O)[O-])N2C(=O)[C@@H](Nc3cc[n+](COCC(Cl)(Cl)Cl)cc3C(=O)[O-])[C@H]2SC1.[Na+]
> 128 µg/mL	O=C([O-])C1=C(CO)CS[C@@H]2[C@H](Nc3cc[n+](Cc4ccccc4)cc3)C(=O)N12
